The text below walks through data of ChEMBL document CHEMBL1154576, “Isolation, structure determination, and biological activity of Lyngbyabellin A from the marine cyanobacterium lyngbya majuscula” (J Nat Prod, 2000).

Values after ≈ are worked out from the molar mass of the structure shown. Active and inactive are the calls of the source. The rule behind the calls is not given here.

Series [1] deals with KB. The experiment in a line: Cytotoxicity against human KB cells. The format is functional, cell-based.
For series [2], the system named is LoVo. Kind of series: Cytotoxicity against human LoVo cells. The format is functional, cell-based.
The species named for series [3] is Mus musculus. Kind of series: Toxicity in mouse assessed as lethal dose. The format is organism-based. The note with it: in vivo.
Series [4] has as its system MC-38. Kind of series: Antitumor activity against mouse C38 cells at 1.2 to 1.5 mg/kg. The format is functional, organism-based. The method, boiled down:
(§1)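 In vivo mice with murine colon adenocarcinoma C38 or mammary adenocarcinoma M16, dosed at sublethal levels of 1.2-1.5 mg/kg.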

The subject of series [5] is M16. Kind of series: Antitumor activity against mouse M16 cells at 1.2 to 1.5 mg/kg. The format is functional, organism-based. The method, boiled down: as §1
The test system of series [6] is A10. The experiment in a line: Disruption of cellular microfilament network in rat A10 cells at 0.01 to 5.0 ug/mL. The format is functional, cell-based. The method, boiled down: (§2)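 A-10 smooth muscle cells grown on glass coverslips in Basal Medium Eagle with 10% fetal calf serum, exposed to a range of concentrations or vehicle for 24 h. Microfilaments stained 45 min with 100 nM TRITC-phalloidin, chromatin stained with DAPI, and cells examined by fluorescence microscopy.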

Series [7] deals with A10. The experiment in a line: Disruption of cytoskeleton in rat A10 cells assessed as neuron-like gross cellular morphology. The format is functional, cell-based. The method, boiled down: as §2
For series [8], the system named is A10. The experiment in a line: Disruption of cytoskeleton in rat A10 cells assessed as cells with two nuclei. The format is functional, cell-based. The method, boiled down:
as §2

Series [9] deals with A10. The experiment in a line: Induction of apoptosis in rat A10 cells assessed as apoptotic bodies at 0.01 ug/mL. The format is functional, cell-based. The method, boiled down: as §2
Series [10] deals with A10. The experiment in a line: Disruption of microtubules in rat A10 cells. The format is functional, cell-based.
Series [11] has as its target T1, DNA topoisomerase 1 (Homo sapiens) (UniProt P11387).
T1 sequence (whole entry): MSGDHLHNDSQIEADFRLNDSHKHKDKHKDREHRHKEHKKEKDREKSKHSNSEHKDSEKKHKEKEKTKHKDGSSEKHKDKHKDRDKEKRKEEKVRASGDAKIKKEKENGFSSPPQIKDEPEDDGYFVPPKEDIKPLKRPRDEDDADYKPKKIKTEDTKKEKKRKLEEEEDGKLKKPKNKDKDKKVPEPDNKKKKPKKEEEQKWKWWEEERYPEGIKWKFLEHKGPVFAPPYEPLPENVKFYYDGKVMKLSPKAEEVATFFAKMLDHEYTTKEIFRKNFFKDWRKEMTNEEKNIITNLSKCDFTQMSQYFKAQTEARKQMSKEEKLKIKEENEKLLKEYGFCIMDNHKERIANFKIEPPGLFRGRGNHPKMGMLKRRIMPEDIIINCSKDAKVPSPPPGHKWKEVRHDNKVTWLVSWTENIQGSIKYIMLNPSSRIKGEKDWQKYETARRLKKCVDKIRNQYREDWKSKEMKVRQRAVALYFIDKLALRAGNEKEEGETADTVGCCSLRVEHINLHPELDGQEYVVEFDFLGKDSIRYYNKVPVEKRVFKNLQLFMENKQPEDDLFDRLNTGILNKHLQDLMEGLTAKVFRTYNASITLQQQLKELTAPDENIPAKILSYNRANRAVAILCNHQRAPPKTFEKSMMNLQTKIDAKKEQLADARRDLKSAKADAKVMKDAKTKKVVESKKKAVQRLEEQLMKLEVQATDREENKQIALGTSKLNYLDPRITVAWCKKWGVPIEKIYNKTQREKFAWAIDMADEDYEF
The experiment in a line: Inhibition of topoisomerase 1 at 5 ug/mL.

Series [12] addresses T1, DNA topoisomerase 1 (Homo sapiens). Kind of series: Inhibition of topoisomerase 1 at 10 ug/mL.

The term IC50 denotes the concentration that gives 50% inhibition. A low value points to inhibition by little substance. With `CC[C@H](C)[C@@H]1NC(=O)CNC(=O)c2csc(n2)[C@H](C(C)(C)O)OC(=O)C(C)(C)[C@H](CCCC(C)(Cl)Cl)OC(=O)c2csc1n2` [LYNGBYABELLIN A], the IC50 was found to be 0.03 µg/mL (≈ 0.0434 µM) in series [1] and 0.5 µg/mL (≈ 0.723 µM) in series [2]. For the same molecule, the Activity in series [3] is 2.4 mg/kg. Also, the outcome in [4], in series [5], in series [10], in [11] and in [12] was inactive. The outcome in series [6], in series [7], in [8] and in series [9] was Active.
